Measurements taken from article PMC8742637 (Clinical and Translational Science, 2021).
Like-named read-outs stand apart in the source and are kept apart here.

Tests used:
[1] = type: in vivo; conditions: human, plasma, po, 10 mg
Summary of the method: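 Single-center, randomized, open-label, three-period, six-sequence crossover in healthy volunteers. Each drug was given alone and with the other as a single oral dose after a 10-h fast. Blood was sampled to 72 h, and washout was at least 21 days. Plasma was analysed by LC-MS with stable isotope-labeled internal standards. Noncompartmental parameters: AUC0-T by linear trapezoidal rule, AUC∞ = AUC0-T + Clast/λz.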

[2] = Study 3: safety, treatment-emergent adverse events; type: in vivo, human; conditions: BISO 10 mg, RAMI 10 mg alone or together, % of subjects in the Safety population in each treatment group
[3] = Bioequivalence studies 1 and 2: PK summary across both treatments and studies; type: in vivo, human
Summary of the method: (§1)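 Single-center, randomized, open-label, laboratory-blinded, two-period, two-sequence crossover in healthy volunteers. Each subject got one oral dose of the fixed-dose combination or the co-administered reference tablets with ~240 ml water after a 10-h fast. Washout was at least 21 days. Parent drugs were measured in plasma by LC-MS after protein precipitation. Noncompartmental analysis used actual times, with t½ = ln(2)/λz.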

[4] = type: in vivo, human
Summary of the method: as §1

[5] = type: in vivo; conditions: human, plasma, oral, 5 mg
Summary of the method: as §1

SMILES	AUC(0-inf) [1]	AUC(0-t) [1]	Cmax [1]	Tmax [1]	half-life [1]	Subjects with at least one drug‐related TEAE [2]	time after dosing at which BISO peak concentrations were achieved ([3]; across both treatments, studies 1 and 2, BISO 10 mg single oral dose, fasting)	half-life ([3]; human, plasma, oral)	observed ISCV (intrasubject coefficient of variation) for Cmax ([4]; Study 1, expected 32%)	half-life ([4]; human, plasma, oral, 10 mg)	half-life [5]	median time to ramipril peak concentration ([3]; across both treatments and studies 1 and 2)
CC(C)NCC(O)COc1ccc(COCCOC(C)C)cc1 (stereo not drawn) [BISO, bisoprolol]	777 ng·h/mL	732 ng·h/mL	42.6 ng/mL	2.33 h	11.2 h	4 (13.8) n (%)	2.33 h	10.7 to 10.9 h	–	–	–	–
CCOC(=O)[C@H](CCc1ccccc1)N[C@@H](C)C(=O)N1[C@H](C(=O)O)C[C@@H]2CCC[C@@H]21 [RAMI, ramipril]	18.1 ng·h/mL	17.1 ng·h/mL	24.1 ng/mL	0.5 h	2.03 h	3 (10.7) n (%)	–	–	36%	2.17 to 2.32 h	1.39 to 1.68 h	0.50 h
